Experimental data: ChEMBL document CHEMBL1926574, “Synthesis and biological evaluation of a new series of 1,2,4-triazolo[1,5-a]-1,3,5-triazines as human A(2A) adenosine receptor antagonists with improved water solubility” (J Med Chem, 2011)

How the values were obtained:
[1] = molecular target: T1, Adenosine receptor A2b (Homo sapiens, UniProt P29275); assay: Antagonist activity at human recombinant adenosine A2B receptor expressed in CHO cells assessed as inhibition of NECA-stimulated adenylyl cyclase activity; assay type: functional, cell-based
T1 sequence (P29275 whole entry): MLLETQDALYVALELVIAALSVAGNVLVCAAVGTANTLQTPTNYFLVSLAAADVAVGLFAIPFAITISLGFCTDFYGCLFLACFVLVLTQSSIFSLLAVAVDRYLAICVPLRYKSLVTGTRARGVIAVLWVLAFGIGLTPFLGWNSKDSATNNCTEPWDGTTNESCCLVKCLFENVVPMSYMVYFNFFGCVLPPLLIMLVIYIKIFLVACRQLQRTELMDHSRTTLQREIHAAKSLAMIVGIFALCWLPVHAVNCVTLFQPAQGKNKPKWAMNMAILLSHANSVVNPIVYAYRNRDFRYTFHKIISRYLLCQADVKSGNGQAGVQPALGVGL
In short: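 Membranes from CHO cells stably expressing the hA2B receptor were incubated 20 min with about 150,000 cpm [α-32P]ATP, without EGTA and NaCl. The read-out was antagonist concentration-dependent inhibition of NECA-stimulated adenylyl cyclase. IC50 was calculated with the Hill equation.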

[2] = molecular target: T2, Adenosine receptor A1 (Homo sapiens) (UniProt P30542); assay: Displacement of [3H]DPCPX from human adenosine A1 receptor expressed in HEK293 cells at 10 uM by scintillation counting; assay type: cell-based
T2 sequence (whole entry): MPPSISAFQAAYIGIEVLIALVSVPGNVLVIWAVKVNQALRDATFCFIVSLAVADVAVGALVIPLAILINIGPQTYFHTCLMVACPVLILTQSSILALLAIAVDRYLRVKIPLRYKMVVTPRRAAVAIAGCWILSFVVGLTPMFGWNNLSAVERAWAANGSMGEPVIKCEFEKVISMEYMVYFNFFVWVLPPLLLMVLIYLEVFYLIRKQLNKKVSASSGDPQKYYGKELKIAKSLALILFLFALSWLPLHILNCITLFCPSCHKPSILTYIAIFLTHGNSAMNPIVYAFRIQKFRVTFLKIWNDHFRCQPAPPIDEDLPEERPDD

[3] = molecular target: T3, Adenosine receptor A3 (Homo sapiens) (UniProt P0DMS8); assay: Displacement of [I125]I-AB-MECA from human adenosine A3 receptor expressed in CHO cells at 10 uM by scintillation counting; assay type: cell-based
T3 sequence (whole entry): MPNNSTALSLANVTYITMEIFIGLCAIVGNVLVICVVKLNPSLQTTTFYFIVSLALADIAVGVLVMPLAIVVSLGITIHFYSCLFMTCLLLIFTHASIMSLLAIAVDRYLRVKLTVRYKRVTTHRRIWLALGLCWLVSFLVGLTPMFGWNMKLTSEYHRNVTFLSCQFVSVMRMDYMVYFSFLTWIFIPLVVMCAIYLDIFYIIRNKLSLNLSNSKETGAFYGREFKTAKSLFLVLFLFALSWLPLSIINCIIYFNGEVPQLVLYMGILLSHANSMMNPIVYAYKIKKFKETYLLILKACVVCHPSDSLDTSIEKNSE

[4] = molecular target: Adenosine receptor A2a (Homo sapiens, UniProt P29274); assay: Displacement of [3H]ZM241385 from human adenosine A2A receptor expressed in HEK293 cells by scintillation counting; assay type: cell-based
[5] = molecular target: T4, Adenosine receptor A1 (Homo sapiens, UniProt P30542); assay: Displacement of [3H]DPCPX from human adenosine A1 receptor expressed in HEK293 cells by scintillation counting; assay type: cell-based
T4 sequence (P30542 whole entry): T2 sequence (whole entry)

[6] = organism: Homo sapiens; assay: Selectivity ratio of Ki for human adenosine A1 receptor to Ki for human adenosine A2A receptor
[7] = organism: Homo sapiens; assay: Selectivity ratio of Ki for human adenosine A3 receptor to Ki for human adenosine A2A receptor

Adenosine receptor A2a, sequence (P29274 whole entry): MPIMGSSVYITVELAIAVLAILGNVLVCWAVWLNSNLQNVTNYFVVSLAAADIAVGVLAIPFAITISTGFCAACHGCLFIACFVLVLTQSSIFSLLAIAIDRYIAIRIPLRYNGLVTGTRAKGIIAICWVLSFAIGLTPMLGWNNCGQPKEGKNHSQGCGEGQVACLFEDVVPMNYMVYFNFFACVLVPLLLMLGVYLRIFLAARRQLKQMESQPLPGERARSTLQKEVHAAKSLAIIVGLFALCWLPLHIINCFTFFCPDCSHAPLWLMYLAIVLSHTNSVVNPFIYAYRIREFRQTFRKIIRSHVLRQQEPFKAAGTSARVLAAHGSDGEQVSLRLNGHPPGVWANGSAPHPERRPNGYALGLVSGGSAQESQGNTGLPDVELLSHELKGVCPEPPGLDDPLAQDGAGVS

| Compound | IC50 [1] | Activity [2] | Activity [3] | Ki [4] | Ki [5] | Ratio Ki [6] | Ratio Ki [7] |
| --- | --- | --- | --- | --- | --- | --- | --- |
| Nc1nc(N2CCN(C(=O)c3cccc4ccccc34)CC2)nc2nc(-c3ccco3)nn12 | > 100000 nM | 4.9% | 31.1% | 7680 nM |  |  |  |
| Nc1nc(N)n2nc(-c3ccco3)nc2n1 | 11100 nM |  | 36.4% | 160 nM | 1410 nM | 9 |  |
| Nc1nc(N2CCN(Cc3cccc(Cl)c3)CC2)nc2nc(-c3ccco3)nn12 | > 30000 nM |  | 52.7% | 51.8 nM | 1510 nM | 29 | 200 |
| O=C(Nc1nc(Oc2ccccc2)nc2nc(-c3ccco3)nn12)c1ccccc1 | > 10000 nM | 26.2% | 32.3% | 1000 nM |  |  |  |
| NCCNc1nc(N)n2nc(-c3ccco3)nc2n1 | > 100000 nM | 35.8% | 30.8% | 567 nM |  |  |  |
| NCCCCCNc1nc(N)n2nc(-c3ccco3)nc2n1 | > 10000 nM |  | 49.9% | 90.1 nM | 2950 nM | 33 |  |
| CC(C)(C)OC(=O)NCCCCCNc1nc(N)n2nc(-c3ccco3)nc2n1 | > 10000 nM |  | 68.6% | 44.7 nM | 963 nM | 21.5 |  |
| CC(C)(C)OC(=O)N1CCN(c2nc(N)n3nc(-c4ccco4)nc3n2)CC1 | > 10000 nM |  | 56.6% | 21 nM | 5400 nM | 257 | 400 |
| Nc1nc(N2CCN(Cc3ccccc3)CC2)nc2nc(-c3ccco3)nn12 | > 30000 nM |  | 71.9% | 20.6 nM | 978 nM | 47.5 |  |
| NCCCNc1nc(N)n2nc(-c3ccco3)nc2n1 | > 30000 nM | 44.3% | 40.5% | 270 nM |  |  |  |
| CC(C)(C)OC(=O)NCC1CCC(CNc2nc(N)n3nc(-c4ccco4)nc3n2)CC1 (centres undefined) | 7140 nM |  | 75.5% | 69.7 nM | 3890 nM | 56 |  |
| Nc1nc(O)nc2nc(-c3ccco3)nn12 | > 10000 nM |  | 43.9% | 201 nM | 3110 nM | 15.5 | 50 |
| Nc1nc(N2CCCC2)nc2nc(-c3ccco3)nn12 | > 30000 nM |  | 75% | 59.1 nM | 1940 nM | 33 |  |
| O=C(Nc1nc(O)nc2nc(-c3ccco3)nn12)c1ccccc1 | > 100000 nM | 34.4% | 75.9% | 1750 nM |  |  |  |
| Nc1nc(N2CCN(C(=O)Cc3ccccc3)CC2)nc2nc(-c3ccco3)nn12 | > 100000 nM |  | 64.5% | 94.8 nM | 3510 nM | 37 |  |
| Nc1nc(N2CCN(Cc3ccc(F)cc3)CC2)nc2nc(-c3ccco3)nn12 | > 10000 nM |  | 71.3% | 52.3 nM | 655 nM | 12.5 |  |

| Compound | IC50 [1] | Activity [2] | Activity [3] | Ki [4] | Ki [5] | Ratio Ki [6] | Ratio Ki [7] |
| --- | --- | --- | --- | --- | --- | --- | --- |
| CCCCC(=O)N1CCN(c2nc(N)n3nc(-c4ccco4)nc3n2)CC1 | > 100000 nM | 10.8% | 56.2% | 124 nM |  |  |  |
| CC(C)(C)CC(=O)N1CCN(c2nc(N)n3nc(-c4ccco4)nc3n2)CC1 | > 100000 nM | 53.1% | 41.9% | 11.1 nM |  | 900 | > 900 |
| Nc1nc(N2CCN(C(=O)c3ccccc3)CC2)nc2nc(-c3ccco3)nn12 | > 100000 nM | 27.7% | 22.6% | 348 nM |  |  |  |
| Nc1nc(N2CCN(Cc3ccc(Br)cc3)CC2)nc2nc(-c3ccco3)nn12 | > 10000 nM |  | 49.8% | 27.3 nM | 86.7 nM | 3.2 | 300 |
| COC(=O)CCC(=O)N1CCN(c2nc(N)n3nc(-c4ccco4)nc3n2)CC1 | > 100000 nM | 19.4% | 37.2% | 66.2 nM |  |  |  |
| CC(C)(C)C(=O)N1CCN(c2nc(N)n3nc(-c4ccco4)nc3n2)CC1 | > 100000 nM | 38.7% | 32.3% | 58.4 nM |  |  |  |
| CC(C)(C)OC(=O)NCCCNc1nc(N)n2nc(-c3ccco3)nc2n1 | 20600 nM |  | 77.3% | 38.6 nM | 344 nM | 9 |  |
| Nc1nc(N2CCN(C(=O)c3ccc([N+](=O)[O-])cc3)CC2)nc2nc(-c3ccco3)nn12 | > 100000 nM | 35.5% | 50.9% | 212 nM |  |  | 40 |
| CC(C)(C)OC(=O)NCCOCCOCCNc1nc(N)n2nc(-c3ccco3)nc2n1 | > 10000 nM |  | 74% | 17.8 nM | 1580 nM | 89 |  |
| NCCNc1nc(NCCN)n2nc(-c3ccco3)nc2n1 | > 100000 nM | 10.7% | 17.7% | 38200 nM |  | 0.3 |  |
| Nc1nc(N2CCN(C(=O)C(c3ccccc3)c3ccccc3)CC2)nc2nc(-c3ccco3)nn12 | > 100000 nM |  | 40.6% | 92.9 nM | 7470 nM | 80 |  |
| Nc1nc(N2CCN(Cc3ccc(Cl)cc3)CC2)nc2nc(-c3ccco3)nn12 | > 30000 nM |  | 66.8% | 102 nM | 220 nM | 2.1 |  |
| Nc1nc(N2CCNCC2)nc2nc(-c3ccco3)nn12 | > 30000 nM | 28.6% | 29.9% | 153 nM |  |  |  |
| Nc1nc(NC(=O)c2ccccc2)n2nc(-c3ccco3)nc2n1 | 7060 nM |  | 67.2% | 44.1 nM | 1800 nM | 40 |  |
| Nc1nc(N2CCN(C(=O)C(Cl)Cl)CC2)nc2nc(-c3ccco3)nn12 | > 100000 nM | 34.6% | 33.6% | 282 nM |  |  |  |
